≈ marks a conversion by molar mass, not a printed value.
Columns and labels:
[1] = Stability of the compound in 10% aqueous ammonia buffer at pH 8 assessed as hydrolysis to 2-bromo-6-(1H-imidazol-1-yl)-7H-indeno[2,1-c]quinolin-7-one oxime at 1 mg at 37 degC by LC-MS analysis; type: physicochemical; design: scale not given: the % may be the effect or the level left
Method in brief: (§1)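 Chemical hydrolysis: 1 mg prodrug dissolved in 1 mL of 10% aqueous ammonia in methanol (pH 8) and held in a thermostatted water bath at 37 °C, up to 24 h. Conversion to the parent oxime was followed by TLC and LC-MS. t1/2 is the time to 50% hydrolysis.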

[2] = Cytotoxicity against human U937 cells assessed as cell viability at 10 ug/ml after 72 hrs by MTT assay; type: cell-based, U-937; conditions: read-out: Activity
Method in brief: (§2)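 U937 human monocytic cells plated at 1 × 10^5 cells/mL and allowed to adhere for 1 h at 37 °C in 5% CO2. Non-adherent cells were washed off with RPMI 1640. Adherent cells were exposed to compound in triplicate, with medium alone as the live control and 3% Tween 20 as the dead control. MTT (5 mg/mL in PBS) was then added for 3 h at 37 °C. Formazan was dissolved in 0.4 M HCl/isopropanol and absorbance read at 600 nm. Results are expressed as % cell viability.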

[3] = Half life in human blood serum by LC-MS analysis; type: ADME, cell-free, Plasma
Method in brief: (§3)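 Enzymatic hydrolysis: 1 mg prodrug dissolved in 1 mL ethanol, then 200 µL preheated human blood serum diluted to 80% with 0.16 M phosphate buffer (pH 7.4) was added. Samples were kept at 37 °C (24 h) and centrifuged 10 min at 10,000 rpm. Remaining prodrug in the supernatant was monitored by TLC and LC-MS. t1/2 is the time to 50% hydrolysis.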

[4] = Cytotoxicity against human U937 cells assessed as cell viability at 1.25 ug/ml after 72 hrs by MTT assay; type: cell-based, U-937; conditions: read-out: Activity; method in brief: as §2
Serum = assay: Stability of the compound in 80% human blood serum assessed as hydrolysis to 2-bromo-6-(1H-imidazol-1-yl)-7H-indeno[2,1-c]quinolin-7-one oxime at 1 mg after 24 hrs at 37 degC by LC-MS analysis; type: ADME, cell-free; design: scale not given: the % may be the effect or the level left; method in brief: as §3
[5] = Half life in 10% aqueous ammonia buffer at pH 8 assessed as hydrolysis to 2-bromo-6-(1H-imidazol-1-yl)-7H-indeno[2,1-c]quinolin-7-one oxime at 37 degC by LC-MS analysis; type: physicochemical; method in brief: as §1
[6] = Cytotoxicity against human U937 cells assessed as cell viability at 5 ug/ml after 72 hrs by MTT assay; type: cell-based, U-937; conditions: read-out: Activity; method in brief: as §2
[7] = Cytotoxicity against human U937 cells assessed as cell viability at 20 ug/ml after 72 hrs by MTT assay; type: cell-based, U-937; conditions: read-out: Activity; method in brief: as §2
[8] = Selectivity index, ratio CC50 for human U937 cells to MIC for Mycobacterium tuberculosis H37Rv ATCC 27294; type: functional, U-937
[9] = tested on: Mycobacterium tuberculosis; assay: Antimicrobial activity against Mycobacterium tuberculosis H37Rv ATCC 27294 after 16 to 24 hrs by microplate alamar blue assay; type: functional
Method in brief: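 M. tuberculosis H37Rv inoculum 2×10^5 cfu/mL (100 µL) added to twofold dilutions in Middlebrook 7H12 medium; final test range 128 µM to 0.5 µM from 12.8 mM DMSO stocks. Incubated 37 °C; day 7 Tween 80 plus Alamar Blue added, further 16-24 h at 37 °C. Fluorescence ex 530/em 590 nm; MIC = lowest concentration giving >90% fluorescence reduction versus replicate bacteria-only controls. Rifampin, isoniazid controls.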

[10] = Octanol-water partition coefficient, log P of the compound at pH 7.4 at room temperature by UV spectrophotometric analysis; type: physicochemical
Method in brief: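 Shake-flask method at room temperature: 1-octanol and phosphate buffer (pH 7.4) were pre-saturated by shaking for 24 h. Compound at 10^-4 M in equal volumes of both phases was shaken vigorously for 1 h, left to stand 15 min, then centrifuged 10 min at 10,000 rpm. UV absorbance of each phase was read at 280 nm against blanks, and P was taken as the octanol/water absorbance ratio.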

Structure (SMILES): CC(=O)O/N=C1\c2ccccc2-c2c1c(-n1ccnc1)nc1ccc(Br)cc21
- Activity [1]: 95%
- viability at 72 h, 10 ug/ml [2]: 59%
- half-life [3]: 84 h
- viability at 72 h, 1.25 ug/ml [4]: 87%
- Activity (Serum): 94%
- half-life [5]: 48 h
- viability at 72 h, 5 ug/ml [6]: 78%
- viability at 72 h, 20 ug/ml [7]: 42%
- Selectivity Index [8]: >71
- MIC [9]: < 0.2 µg/mL
- logD [10]: 1.1

Structure (SMILES): CC1(OC(=O)CC(F)(F)F)c2ccccc2-c2c1c(-n1ccnc1)nc1ccc(Br)cc21 (stereo not given)
- Activity [1]: 96%
- viability at 72 h, 10 ug/ml [2]: 62%
- half-life [3]: 480 h
- viability at 72 h, 1.25 ug/ml [4]: 92%
- half-life [5]: 24 h
- viability at 72 h, 5 ug/ml [6]: 80%
- viability at 72 h, 20 ug/ml [7]: 26%
- Selectivity Index [8]: 22.4
- MIC [9]: 0.5 µg/mL (≈ 0.995 µM)
- logD [10]: 1.8

Structure (SMILES): CCC(=O)O/N=C1\c2ccccc2-c2c1c(-n1ccnc1)nc1ccc(Br)cc21
- Activity [1]: 95%
- viability at 72 h, 10 ug/ml [2]: 75%
- half-life [3]: 84 h
- viability at 72 h, 1.25 ug/ml [4]: 84%
- Activity (Serum): 90%
- half-life [5]: 48 h
- viability at 72 h, 5 ug/ml [6]: 86%
- viability at 72 h, 20 ug/ml [7]: 67%
- Selectivity Index [8]: >137
- MIC [9]: 0.29 µg/mL (≈ 0.648 µM)
- logD [10]: 1.2

Structure (SMILES): CCCCC(=O)O/N=C1\c2ccccc2-c2c1c(-n1ccnc1)nc1ccc(Br)cc21
- Activity [1]: 90%
- viability at 72 h, 10 ug/ml [2]: 75%
- half-life [3]: 144 h
- viability at 72 h, 1.25 ug/ml [4]: 85%
- Activity (Serum): 90%
- half-life [5]: 72 h
- viability at 72 h, 5 ug/ml [6]: 82%
- viability at 72 h, 20 ug/ml [7]: 51%
- Selectivity Index [8]: 60
- MIC [9]: 0.28 µg/mL (≈ 0.589 µM)
- logD [10]: 1.6

Structure (SMILES): CC(C)(C)OC(=O)NC(Cc1cccc(F)c1)C(=O)O/N=C1\c2ccccc2-c2c1c(N1CCN(c3ccccn3)CC1)nc1ccc(Br)cc21 (stereo not given)
- Activity [1]: 95%
- viability at 72 h, 10 ug/ml [2]: 79%
- half-life [3]: 144 h
- viability at 72 h, 1.25 ug/ml [4]: 92%
- Activity (Serum): 95%
- half-life [5]: 72 h
- viability at 72 h, 5 ug/ml [6]: 90%
- viability at 72 h, 20 ug/ml [7]: 84%
- Selectivity Index [8]: >13
- MIC [9]: 2.98 µg/mL (≈ 3.96 µM)
- logD [10]: 1.1

Structure (SMILES): CCCC(=O)O/N=C1\c2ccccc2-c2c1c(-n1ccnc1)nc1ccc(Br)cc21
- Activity [1]: 95%
- viability at 72 h, 10 ug/ml [2]: 69%
- half-life [3]: 96 h
- viability at 72 h, 1.25 ug/ml [4]: 85%
- Activity (Serum): 90%
- half-life [5]: 36 h
- viability at 72 h, 5 ug/ml [6]: 88%
- viability at 72 h, 20 ug/ml [7]: 70%
- Selectivity Index [8]: >200
- MIC [9]: < 0.2 µg/mL
- logD [10]: 1.5

Structure (SMILES): CCCCCCCCC(=O)O/N=C1\c2ccccc2-c2c1c(-n1ccnc1)nc1ccc(Br)cc21
- Activity [1]: 95%
- viability at 72 h, 10 ug/ml [2]: 77%
- half-life [3]: 72 h
- viability at 72 h, 1.25 ug/ml [4]: 87%
- Activity (Serum): 95%
- half-life [5]: 24 h
- viability at 72 h, 5 ug/ml [6]: 85%
- viability at 72 h, 20 ug/ml [7]: 72%
- Selectivity Index [8]: >102
- MIC [9]: 0.39 µg/mL (≈ 0.734 µM)
- logD [10]: 1.9

Structure (SMILES): CC(C)(C)OC(=O)NC(Cc1ccccc1)C(=O)O/N=C1\c2ccccc2-c2c1c(N1CCN(c3ccccn3)CC1)nc1ccc(Br)cc21 (stereo not given)
- Activity [1]: 98%
- viability at 72 h, 10 ug/ml [2]: 71%
- half-life [3]: 432 h
- viability at 72 h, 1.25 ug/ml [4]: 87%
- Activity (Serum): 70%
- half-life [5]: 72 h
- viability at 72 h, 5 ug/ml [6]: 87%
- viability at 72 h, 20 ug/ml [7]: 73%
- Selectivity Index [8]: >12
- MIC [9]: 3.47 µg/mL (≈ 4.73 µM)
- logD [10]: 1.2

Structure (SMILES): CC(C)(C)OC(=O)NCC(=O)O/N=C1\c2ccccc2-c2c1c(N1CCN(c3ccccn3)CC1)nc1ccc(Br)cc21
- Activity [1]: 95%
- viability at 72 h, 10 ug/ml [2]: 63%
- half-life [3]: 24 h
- viability at 72 h, 1.25 ug/ml [4]: 87%
- Activity (Serum): 95%
- half-life [5]: 3.6 h
- viability at 72 h, 5 ug/ml [6]: 82%
- viability at 72 h, 20 ug/ml [7]: 49%
- Selectivity Index [8]: 22
- MIC [9]: 1.55 µg/mL (≈ 2.41 µM)
- logD [10]: 0.7

Structure (SMILES): CC(C)(C)OC(=O)N1CCC[C@H]1C(=O)O/N=C1\c2ccccc2-c2c1c(-n1ccnc1)nc1ccc(Br)cc21
- Activity [1]: 90%
- viability at 72 h, 10 ug/ml [2]: 74%
- half-life [3]: 24 h
- viability at 72 h, 1.25 ug/ml [4]: 87%
- Activity (Serum): 95%
- half-life [5]: 12 h
- viability at 72 h, 5 ug/ml [6]: 86%
- viability at 72 h, 20 ug/ml [7]: 78%
- Selectivity Index [8]: >102
- MIC [9]: 0.39 µg/mL (≈ 0.663 µM)
- logD [10]: 1.3

Structure (SMILES): CCCCCCC(=O)O/N=C1\c2ccccc2-c2c1c(-n1ccnc1)nc1ccc(Br)cc21
- Activity [1]: 95%
- viability at 72 h, 10 ug/ml [2]: 67%
- half-life [3]: 192 h
- viability at 72 h, 1.25 ug/ml [4]: 85%
- Activity (Serum): 85%
- half-life [5]: 48 h
- viability at 72 h, 5 ug/ml [6]: 80%
- viability at 72 h, 20 ug/ml [7]: 60%
- Selectivity Index [8]: >111
- MIC [9]: 0.36 µg/mL (≈ 0.715 µM)
- logD [10]: 1.5
